From PubChem
Shown are actives, neighbours in structure and some others; about 1.4% of the full set was active somewhere.
TNAP inh no acc = inhibitors of human TNAP without phosphate acceptor; P05186; purified TNAP, CDP-star luminescence, 30 min; inhibition, % at 20 µM; 0.26% of 200,000 active;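 active = tissue-nonspecific alkaline phosphatase inhibition above about 50% at 20 µM in the single-dose screen, limit read from the data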;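 note: 0% = DMSO negative control and 100% = EDTA positive control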
Target sequence (P05186 whole entry, looked up): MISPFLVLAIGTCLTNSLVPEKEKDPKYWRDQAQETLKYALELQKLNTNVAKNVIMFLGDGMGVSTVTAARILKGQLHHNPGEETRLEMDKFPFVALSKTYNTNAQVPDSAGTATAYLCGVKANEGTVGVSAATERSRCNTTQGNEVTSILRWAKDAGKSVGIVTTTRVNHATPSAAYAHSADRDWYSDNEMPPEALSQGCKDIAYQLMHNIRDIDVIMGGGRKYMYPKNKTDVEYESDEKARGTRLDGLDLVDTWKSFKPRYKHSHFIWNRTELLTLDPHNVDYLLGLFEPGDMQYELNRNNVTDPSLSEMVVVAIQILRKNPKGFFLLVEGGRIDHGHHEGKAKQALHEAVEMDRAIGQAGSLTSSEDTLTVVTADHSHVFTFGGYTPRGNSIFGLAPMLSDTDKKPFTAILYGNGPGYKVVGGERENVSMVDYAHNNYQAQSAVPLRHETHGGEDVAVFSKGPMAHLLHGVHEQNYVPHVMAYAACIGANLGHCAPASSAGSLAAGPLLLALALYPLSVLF
TNAP inh hiacc = blocks human TNAP under high phosphate acceptor concentration; 0.03% of 200,000 active; inhibition, % at 20 µM; P05186; purified TNAP, CDP-star luminescence, 1 M DEA;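 active = over 50% inhibition of tissue-nonspecific alkaline phosphatase at 20 µM in the single-dose screen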;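 note: plate controls were DMSO wells for no effect and EDTA-quenched wells as full inhibition for full effect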
CHT block = human CHT choline transport inhibition; 0.86% of 310,000 active; AID 488975; B-score at 10 µM; Q9GZV3; CHT-expressing cells, membrane potential dye, choline response; active compounds read low;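 active = B-score over 3 SD under the library average, and starting fluorescence ratio not unusually high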;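 note: choline stimulus applied at its EC90 after an EC20 pre-addition; B-score computed on integrated fluorescence ratio after choline addition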
CHT allo act = allosterically activates the human high affinity choline transporter; 0.49% of 310,000 active; B-score at 10 µM; AID 488977; Q9GZV3; CHT-expressing cells, membrane potential dye, choline EC20; active compounds read high; LV-AA mutant CHT in HEK293 cells;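 active = initial fluorescence not abnormally high and integrated response B-score, plate-corrected, over 3 SD above library mean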
ABCB6 inh MLPCN = inhibitors of human ABC transporter ABCB6; fluorescence ratio to DMSO, % at 10 µM; K562-ABCB6 porphyrin accumulation, flow cytometry, 1 h; active compounds read low; 0.19% of 360,000 active; Q9NP58;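 active = fluorescence ratio to DMSO below 75%, the collection mean minus 3 SD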;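 note: signal is porphyrin accumulated inside mitochondria; 100% equals median channel fluorescence of DMSO control wells; lower ratio means ABCB6 inhibition with less porphyrin fluorescence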
TNAP act hiacc = activators of human TNAP at high phosphate acceptor concentration. P05186. 200,000 tested, under 10 active. activation factor at 20 µM. purified TNAP, CDP-star luminescence, 1 M DEA, 30 min; active compounds read high; 0 = EDTA background, 1 = DMSO-only activity;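 active = activation factor at least 2 at 20 µM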
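Test system – human TNAP · Doses – 20 µM single point · Incubation – 30 min, room temperature · Signal – luminescent substrate turnover signal · Read-out basis – activation factor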
CHT block conf = confirmation of human choline transporter CHT inhibitors; shares compounds with CHT block; CHT-expressing cells, choline membrane potential dye; LV-to-AA substituted CHT, HEK293 cells; CHT activity remaining % of control (active compounds read low), % at 10 µM; 70% of 2,400 active; AID 493221;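 active = choline transporter activity left, mean of duplicates at 10 µM, below buffer-only control mean minus 3 SD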;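 note: depolarization triggered by choline at its EC90 following an EC20 pre-addition; 0% = hemicholinium-3 full block and 100% = buffer-only control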
HEK293 MPD ctr = counter-screen for CHT inhibitors: effect in parental HEK293 cells | shares compounds with CHT block | membrane potential dye, choline response; active = decrease or increase beyond buffer ±3SD | membrane potential ratio readout (active if shifted either direction beyond buffer ±3SD; no single direction) at 10 µM | 4% of 2,400 active | AID 493222;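 note: parental cells lack the transporter so any hit is non-specific; ratio is peak minus trough fluorescence over baseline after EC90 choline challenge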
Starred values were filed as active, the others as inactive.

`CCCOc1ccc(/C=C2/C(=O)ON=C2C)cc1OCC` gave CHT block inactive, CHT allo act inactive and ABCB6 inh MLPCN 100.
Screening C/C(=N\N=C(N)N)c1ccc(Cl)cc1Cl returned TNAP inh no acc 2, TNAP inh hiacc -1, CHT block -7.5*, CHT allo act inactive, ABCB6 inh MLPCN 94, TNAP act hiacc 1, CHT block conf 16%* and HEK293 MPD ctr inactive.
Screening COc1ccc(OCCNC(=O)c2ccc3nc(C)c(N(C)Cc4ccc(NC(C)=O)cc4)n3c2)cc1 returned ABCB6 inh MLPCN 95.
Screening CCc1cccc(C)c1NC(=O)c1ccc(CN2CCc3ccccc3C2)cc1 returned TNAP inh no acc -6, TNAP inh hiacc -2, CHT block -5.4*, CHT allo act inactive, ABCB6 inh MLPCN 96, TNAP act hiacc 1, CHT block conf 71%* and HEK293 MPD ctr inactive.
`O=C(COC(=O)Cc1cccs1)Nc1ccccc1Cl` gave TNAP inh no acc -14, TNAP inh hiacc -6, CHT block -5.5*, CHT allo act inactive, ABCB6 inh MLPCN 98, TNAP act hiacc 1.1, CHT block conf inactive and HEK293 MPD ctr inactive.
For Cc1cccc(NS(=O)(=O)c2cccc(C(=O)NCCCN3CCOCC3)c2)c1 the results were CHT block inactive, CHT allo act inactive and ABCB6 inh MLPCN 95.
For O=C(Nc1ccc(OCc2ccccc2)cc1)Nc1ccccc1C(=O)NCCCN1CCOCC1 the results were CHT block -5*, CHT allo act inactive, ABCB6 inh MLPCN 100, CHT block conf 44%* and HEK293 MPD ctr inactive.
Screening COc1cc(NS(=O)(=O)c2ccc(NC(=O)c3ccc(S(=O)(=O)N4CCCC4)cc3)cc2)ncn1 returned TNAP inh no acc -8, TNAP inh hiacc 2, CHT block inactive, CHT allo act inactive and TNAP act hiacc 1.
For Clc1c2c(nc3ccccc13)CCC2 the results were CHT block inactive, CHT allo act inactive and ABCB6 inh MLPCN 100.
COc1ccc2c(c1)sc1nc(=O)ccn12 was read as CHT block inactive, CHT allo act inactive and ABCB6 inh MLPCN 100.
Cc1cccc(C)c1-n1cccc1/C=C1/C(=N)N2C(=NC1=O)SN=C2S(C)(=O)=O was read as TNAP inh no acc -4, TNAP inh hiacc 2, CHT block -5.5*, CHT allo act inactive, ABCB6 inh MLPCN 106, TNAP act hiacc 1, CHT block conf 50%* and HEK293 MPD ctr inactive.
For CSc1ncc(Cl)c(C(=O)Nc2cccc(C)c2)n1 the results were TNAP inh no acc -3, TNAP inh hiacc 4, CHT block inactive, CHT allo act inactive, ABCB6 inh MLPCN 94 and TNAP act hiacc 1.
O=C(Nc1ccccc1)Oc1cccc(Br)c1 was read as CHT block inactive, CHT allo act inactive and ABCB6 inh MLPCN 96.
For CCOc1cc(/C=N/NC(=O)CN2CCCCC2)ccc1OCc1cccc(Cl)c1 the results were TNAP inh no acc -16, TNAP inh hiacc -5, CHT block -6.6*, CHT allo act inactive, ABCB6 inh MLPCN 98, TNAP act hiacc 1, CHT block conf 49%* and HEK293 MPD ctr inactive.
`COc1ccc2c(Cl)c(-c3nnc4n3CCCCC4)sc2c1` gave TNAP inh no acc -11, TNAP inh hiacc -1, CHT block -6.2*, CHT allo act inactive, ABCB6 inh MLPCN 106, TNAP act hiacc 1, CHT block conf inactive and HEK293 MPD ctr inactive.
Screening O=C(O)CCn1c2c(c3ccccc31)CCCC2 returned TNAP inh no acc -7, TNAP inh hiacc -3, CHT block inactive, CHT allo act inactive, ABCB6 inh MLPCN 100 and TNAP act hiacc 1.
`Cc1cccc(C)c1NC(=O)CNC(=O)c1c(-c2ccccc2)noc1C` gave ABCB6 inh MLPCN 97.
For CCN(C[C@H]1N[C@@](Cc2ccccc2)(C(=O)OC)[C@H]2C(=O)N(C)C(=O)[C@@H]12)C(=O)COC the results were ABCB6 inh MLPCN 102.
O=C(C1CCN(S(=O)(=O)c2ccc3ccccc3c2)CC1)N1CCN(c2ncccn2)CC1 was read as TNAP inh no acc -2, TNAP inh hiacc -8, CHT block -6*, CHT allo act inactive, ABCB6 inh MLPCN 94, TNAP act hiacc 1.1, CHT block conf 39%* and HEK293 MPD ctr inactive.
COc1cccc(N2CCN(c3ncnc4c3[nH]c3ccc(F)cc34)CC2C)c1 (configuration not stated) was read as TNAP inh no acc -14, TNAP inh hiacc -5, CHT block -7*, CHT allo act inactive, ABCB6 inh MLPCN 94, TNAP act hiacc 1.1, CHT block conf 63%* and HEK293 MPD ctr inactive.
Screening Cc1nc(NCCc2ccccc2)c2oc3ccccc3c2n1 returned TNAP inh no acc -9, TNAP inh hiacc -7, CHT block inactive, CHT allo act 6.3*, ABCB6 inh MLPCN 101 and TNAP act hiacc 1.1.
`Cc1cc(C)nc(SCc2cc(=O)c(OC(=O)c3cc([N+](=O)[O-])ccc3Cl)co2)n1` gave TNAP inh no acc -6, TNAP inh hiacc -2, CHT block -7.4*, CHT allo act inactive, ABCB6 inh MLPCN 103, TNAP act hiacc 1, CHT block conf 28%* and HEK293 MPD ctr inactive.
COc1ccc(OCC(O)Cn2c(=N)n(Cc3ccccc3)c3ccccc32)cc1 (configuration not stated) was read as TNAP inh no acc -23, TNAP inh hiacc -4, CHT block -5.3*, CHT allo act inactive, ABCB6 inh MLPCN 96, TNAP act hiacc 1, CHT block conf 31%* and HEK293 MPD ctr inactive.
Screening CCOC(=O)c1c(C)nc2sc3c(=O)n(-c4ccc(C(C)=O)cc4)nnc3c2c1-c1ccc(OC)cc1 returned TNAP inh no acc -10, TNAP inh hiacc -7, CHT block inactive, CHT allo act inactive, ABCB6 inh MLPCN 98 and TNAP act hiacc 1.1.
`CCCCC(Br)C(=O)Nc1ccc(S(=O)(=O)Nc2cc(C)nc(C)n2)cc1` (configuration not stated) gave CHT block -5.8*, CHT allo act inactive, ABCB6 inh MLPCN 94, CHT block conf 15%* and HEK293 MPD ctr inactive.
Cc1cc(C)nc(SCc2cc(=O)c(OC(=O)c3ccc(S(=O)(=O)N4CCCC4)cc3)co2)n1 was read as TNAP inh no acc -2, TNAP inh hiacc -4, CHT block -7.2*, CHT allo act inactive, ABCB6 inh MLPCN 99, TNAP act hiacc 1, CHT block conf 51%* and HEK293 MPD ctr inactive.
